Publication PMC4636435 (Cell host & microbe, 2015)
“Also recorded” adds a separate entry of the source.

Legend:
cathelicidin = conditions: human cells; ref Liu et al., 2006; cited from earlier work
wild-type and Δemm1 GAS = test: Resistance of wild-type and Δemm1 GAS to antimicrobial peptides; format: cell-based, Streptococcus pyogenes (group A Streptococcus); conditions: serum-free DMEM with 10% THB, 24 h; for M1-dependent protection of GAS from killing by the peptide: wild-type vs. Δemm1 GAS
Method in brief: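 GAS M1T1 5448 and isogenic Δemm1 were grown overnight at 37°C, diluted 1:40 in Todd-Hewitt broth, grown statically at 37°C to OD600 0.400, then PBS-washed. 2×10^5 bacteria in serum-free DMEM with phenol red and 10% THB were exposed to cathelicidin- or defensin-family peptides. MIC was the lowest concentration preventing growth after 24 h. Means ± s.d., n=3; ≥3 independent experiments.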

human neutrophils = test: Neutrophil chemotaxis in transwell system; format: cell-based; conditions: 1 h, 37°C, n=3
recombinant M1 protein = test: Pulldown with His-tagged recombinant M1 as bait / blot; format: binding, Streptococcus pyogenes (group A Streptococcus), M1T1
[1] = biological target: LL-37, human cathelicidin antimicrobial peptide (human); test: SPR
recombinant M49 protein = biological target: T1, recombinant M49 protein (Streptococcus pyogenes (group A …, UniProt P16947 42-359)); test: SPR
T1 sequence: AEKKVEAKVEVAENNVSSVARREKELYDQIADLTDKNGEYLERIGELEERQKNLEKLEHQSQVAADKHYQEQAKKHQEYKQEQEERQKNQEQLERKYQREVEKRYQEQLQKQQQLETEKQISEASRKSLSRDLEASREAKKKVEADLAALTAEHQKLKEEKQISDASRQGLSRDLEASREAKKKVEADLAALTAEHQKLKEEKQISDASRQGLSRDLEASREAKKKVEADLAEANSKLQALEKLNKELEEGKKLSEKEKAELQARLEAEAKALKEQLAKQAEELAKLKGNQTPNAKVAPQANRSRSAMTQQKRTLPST

M1 protein = test: SPR; format: binding, Streptococcus pyogenes (group A Streptococcus), M1T1; conditions: ratio of Kd M49 vs. M1, SPR
[2] = system: M1T1 GAS, wild-type vs. Δemm1; test: FACS detection of cathelicidin on bacterial surface; format: cell-based, Streptococcus pyogenes (group A Streptococcus); conditions: recombinant hCAP18, wild-type vs. Δemm1, anti-LL-37 antibody

## C=C1CC[C@H](O)C/C1=C/C=C1\CCC[C@]2(C)[C@@H]([C@H](C)/C=C/[C@H](C)C(C)C)CC[C@@H]12 [vitamin D]
cathelicidin
  induction of cathelicidin expression: strongly induces cathelicidin expression

## KR-20: processed form of cathelicidin expressed by keratinocytes in human skin; de novo synthesis (Anaspec) (KRIVQRIKDFLRNLVPRTES)
wild-type and Δemm1 GAS
  M1-dependent protection of GAS from killing by the peptide: M1 protected GAS from killing

## N-formyl-Met-Leu-Phe [fMLP]
Human neutrophils
  stimulation of neutrophil chemotaxis: stimulated robust chemotaxis of neutrophils

## mCRAMP: active murine form of cathelicidin; de novo synthesis (Anaspec) (ISRLAGLLRKGGEKIGEKLKKIGQKIKNFFQKLVPQPE)
Recombinant M1 protein; statement in the in vivo section
  binding and inhibition by M1 vs. M49: M1 but not M49 binds and inhibits CRAMP
wild-type and Δemm1 GAS
  M1-dependent protection of GAS from killing by the peptide: M1 protected GAS from killing

## recombinant M1 protein (from UniProt Q99XV0) (natural protein)
[1]
  Kd: 1.18 µM

B1: recombinant M49 protein (natural protein)
chain: AEKKVEAKVEVAENNVSSVARREKELYDQIADLTDKNGEYLERIGELEERQKNLEKLEHQSQVAADKHYQEQAKKHQEYKQEQEERQKNQEQLERKYQREVEKRYQEQLQKQQQLETEKQISEASRKSLSRDLEASREAKKKVEADLAALTAEHQKLKEEKQISDASRQGLSRDLEASREAKKKVEADLAALTAEHQKLKEEKQISDASRQGLSRDLEASREAKKKVEADLAEANSKLQALEKLNKELEEGKKLSEKEKAELQARLEAEAKALKEQLAKQAEELAKLKGNQTPNAKVAPQANRSRSAMTQQKRTLPST
[1]
  Kd: 62.7 µM

B2: recombinant hCAP18, full-length human cathelicidin (natural protein)
chain: QVLSYKEAVLRAIDGINQRSSDANLYRLLDLDPRPTMDGDPDTPKPVSFTVKETVCPRTTQQSPEDCDFKKDGLVKRCMGTVTLNQARGSFDISCDKDNKRFALLGDFFRKSKEKIGKEFKRIVQRIKDFLRNLVPRTES
Recombinant M49 protein
  Kd: 9.07 µM

B3: hCAP18: full-length human cathelicidin precursor, recombinant, expressed from pET28a (protein)
chain: QVLSYKEAVLRAIDGINQRSSDANLYRLLDLDPRPTMDGDPDTPKPVSFTVKETVCPRTTQQSPEDCDFKKDGLVKRCMGTVTLNQARGSFDISCDKDNKRFALLGDFFRKSKEKIGKEFKRIVQRIKDFLRNLVPRTES
modifications: left off: His tag (from the vector pET28a), end not stated, state not stated
M1 protein
  stronger binding of M1 compared to M49 protein (from Kd): 10 fold
Recombinant M1 protein; whole lysates from neutrophils, Western blot with anti-LL-37 antibody
  major cathelicidin form pulled down by M1 from neutrophil lysate: the major cathelicidin form detected was uncleaved hCAP18
[2]
  binding to bacterial surface: recombinant hCAP18 bound the GAS surface in an M1-dependent manner; also recorded: Δemm1 GAS binds significantly less hCAP18 than wild-type GAS
wild-type and Δemm1 GAS; wild-type and Δemm1 GAS
  antimicrobial activity: lacked antimicrobial activity
